The nature of data set [1]: Drug metabolism in rat bile assessed as glucuronide metabolite formation at 0.74 mg/kg, iv after 1 hr by LC/MS/MS analysis. In kind it is ADME, organism-based. Particulars: in vivo.
The species entered for data set [2] is Homo sapiens. In words: Inhibition of HDAC/PI3K in human HCT116 cells assessed as increase in cleaved caspase-3 level at 0.5 to 5 uM after 16 hrs by Western blot analysis. Type of data set: cell-based. The procedure, abridged:
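Immunoblot of HCT116 lysates (RIPA). 40 μg protein per lane on 10−12% SDS-PAGE, transferred to nitrocellulose, blocked 0.5 h in 5% milk/TBST. Primary antibodies 1:1000 overnight at 4 °C, secondary 1:1000 for 1 h, bands visualized by enhanced ECL.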
On the technique in general: Immunoblotting shows a protein as a band on a membrane.

For data set [3], the system named is Mus musculus. The experiment in a line: In vivo inhibition of PI3K in tumor of human HCT116 cells xenografted in athymic nude BALB/c mouse assessed as reduction in phosphorylated AKT expression at S473 residue by DAB staining based immunohistochemistry method. Type of data set: functional, organism-based. Summed up: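 HCT116 xenograft tumors from treated and vehicle mice stained immunohistochemically for Ki67, acetyl-H3 and p-AKT(S473) (200×); integrated optical density quantified; mean ± SEM, n = 5−7, one-way ANOVA versus vehicle.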
(In xenograft studies the graft and the host belong to different species.)

Data set [4] can be described thus: Drug level in tumor of human HGC27 cells xenografted in BALB/c mouse at 100 mg/kg, po measured 0.5 hrs post last dose. Type of data set: ADME, organism-based, Neoplasm. Particulars: read-out: Drug uptake. Summed up: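 HGC-27 xenografted nude mice dosed po (0.5% cmc/Tween 80) or ip (saline); at end of treatment, 0.5 h after final dose, plasma and tumor tissue collected and compound concentration measured (ng/mL plasma, ng/g tumor).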

The subject of data set [5] is Mus musculus. The experiment in a line: In vivo inhibition of HDAC in tumor of human HGC27 cells xenografted in athymic nude BALB/c mouse assessed as increase in acetylated histone-H3 expression by DAB staining based immunohistochemistry method. Type of data set: functional, organism-based. Summed up:
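HGC-27 xenograft tumors from treated and vehicle mice immunostained for Ki67, Ac-H3 and p-AKT(S473) (200×); integrated optical density analysed; mean ± SEM, n = 5−7, one-way ANOVA versus vehicle.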

The target of a further data set is Histone deacetylase 1 (Homo sapiens, UniProt Q13547). In words: Inhibition of recombinant C-terminal His/FLAG-tagged HDAC1 (unknown origin) expressed in baculovirus infected Sf9 insect cells using Ac-peptide as substrate preincubated for 15 mins followed by substrate addition and measured after 1 hr.
Histone deacetylase 1, sequence (Q13547 whole entry): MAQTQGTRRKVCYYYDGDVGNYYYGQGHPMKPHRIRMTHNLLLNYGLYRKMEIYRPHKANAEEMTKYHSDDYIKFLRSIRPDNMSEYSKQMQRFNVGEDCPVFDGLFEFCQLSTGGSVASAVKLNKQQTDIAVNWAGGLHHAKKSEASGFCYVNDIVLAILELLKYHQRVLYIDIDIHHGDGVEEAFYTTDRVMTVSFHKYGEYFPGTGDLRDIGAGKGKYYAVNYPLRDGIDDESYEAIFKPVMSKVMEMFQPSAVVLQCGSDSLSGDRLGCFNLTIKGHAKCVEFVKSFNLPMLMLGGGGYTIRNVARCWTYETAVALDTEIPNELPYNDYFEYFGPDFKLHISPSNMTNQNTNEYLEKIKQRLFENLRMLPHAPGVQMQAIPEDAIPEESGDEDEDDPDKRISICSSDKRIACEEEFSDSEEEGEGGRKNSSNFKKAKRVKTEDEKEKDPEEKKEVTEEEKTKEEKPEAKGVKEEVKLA
The species named for data set [6] is Homo sapiens. In words: Selectivity ratio, ratio of IC50 for recombinant human PIK3CB to recombinant human His-tagged PIK3CD/PIK3R1 expressed in baculovirus expression system.
Data set [7] in a line: Selectivity index, ratio of IC50 for human LO2 cells to IC50 for human HCT116 cells. Type of data set: toxicity. Particulars: LO2 cells and HCT116 cells, read-out: Ratio IC50. The procedure, abridged:
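Ratio of IC50s from the MTT assay: PBMC or LO2 cells versus HCT116. Cells seeded at 2000/well, attached overnight at 37 °C, treated 96 h, MTT 4 h, formazan dissolved in DMSO, A570.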

Molecules are shown by their SMILES. pIC50: −log10 of the molar value. Activity calls are given as the source filed them. No cut-off for these calls is given here.

Take `COc1ncc(-c2cc(OCCCCCCC(=O)NO)c3ncnc(C)c3c2)cc1F`: the Drug metabolism entry in data set [1] is on record as “Metabolite_Detected”. Further, the inhibition result in the data set filed under Homo sapiens [2] and in the data set on Mus musculus [5] was “Active” each time. Besides, the inhibition entry in the data set on Mus musculus [3] is “Dose-dependent effect”. Also, the concentration at 0.5 h in data set [4] was 36.6 ng/g.
On to `COc1ccc(-c2cc(OCCN(C)c3ncc(C(=O)NO)cn3)c3ncnc(C)c3c2)cn1`, for which, at Histone deacetylase 1, the pIC50 was 8.89. In addition, the Ratio IC50 in the data set listed under Homo sapiens [6] is greater than 5. In addition, the selectivity ratio in data set [7] is 1430.

Broadly, the pIC50 is the negative decadic logarithm of the IC50, by convention in mol/L.

Values taken from ChEMBL document CHEMBL4311940, “Design, Synthesis, and Biological Evaluation of 4-Methyl Quinazoline Derivatives as Anticancer Agents Simultaneously Targeting Phosphoinositide 3-Kinases and Histone Deacetylases” (J Med Chem, 2019).
